Hits are enriched below; roughly 2% of the tested compounds scored in any of these assays.
VLA-4 inh = inhibition in human VLA-4 binding assay, primary screen, VLA-4 allosteric modulator project, MLPCN library, flow cytometry, VLA-4 expressing cells | Integrin alpha-4 (Homo sapiens), P13612 | ligand binding flow cytometry | inhibition, % (about 7 µM as worked out from the volumes in the protocol) | hit rate 0.2% among 330,000 | AID 2557, 2010; in the data active means inhibition above about 50%
DAGLB inh = DAGLB lipase inhibitors, primary screen, biochemical, fluorescence, HTS. AID 504411, 2011. Diacylglycerol lipase-beta (Homo sapiens), Q8NCG7. HEK293T DAGLB membrane lysate, EnzChek fluorogenic substrate. inhibition, % at 5.17 µM. hit rate 0.059% among 340,000; in the data active means inhibition above about 34%;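 further: 0% = enzyme with vehicle and 100% = wells lacking enzyme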
Target sequence (Q8NCG7 whole entry, looked up): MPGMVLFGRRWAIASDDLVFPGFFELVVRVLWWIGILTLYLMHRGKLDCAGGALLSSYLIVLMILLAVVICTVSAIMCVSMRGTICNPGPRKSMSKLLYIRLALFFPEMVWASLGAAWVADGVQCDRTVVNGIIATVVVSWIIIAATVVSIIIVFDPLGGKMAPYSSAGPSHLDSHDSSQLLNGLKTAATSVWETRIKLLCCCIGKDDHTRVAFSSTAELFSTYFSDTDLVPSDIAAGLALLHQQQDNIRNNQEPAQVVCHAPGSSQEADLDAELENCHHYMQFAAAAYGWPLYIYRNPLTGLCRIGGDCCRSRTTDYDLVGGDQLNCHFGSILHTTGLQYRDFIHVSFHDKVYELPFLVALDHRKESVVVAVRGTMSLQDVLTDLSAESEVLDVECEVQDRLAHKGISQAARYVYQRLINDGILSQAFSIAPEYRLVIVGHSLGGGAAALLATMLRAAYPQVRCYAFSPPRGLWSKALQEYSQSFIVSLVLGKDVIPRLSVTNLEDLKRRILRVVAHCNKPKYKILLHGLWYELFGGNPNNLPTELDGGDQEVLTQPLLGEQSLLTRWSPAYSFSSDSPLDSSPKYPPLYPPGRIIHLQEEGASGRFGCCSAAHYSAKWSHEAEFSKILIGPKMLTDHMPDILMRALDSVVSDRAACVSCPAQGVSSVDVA
Exocytosis inh = LAMP-1 surface exposure blockers, TALL-104 cells – cell-based, flow cytometry, MLPCN library, primary screen. TALL-104 LAMP-1 surface exposure; cells stimulated with thapsigargin and PMA. inhibition, % at 10 µM. hit rate 0.66% among 360,000. AID 651702, 2012;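 active means inhibition above about 55%, limit read from the data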
MT1-MMP act inh = blockers of MT1-MMP proenzyme processing, primary screen, HT1080 RFP-PRO-GFP cells, GFP/RFP fluorescence | GFP/RFP ratio change, % at 20 µM | GFP/RFP ratio fluorescence, overnight; percent of plate control window, DMSO zero | AID 651647, 2012 | hit rate 0.061% among 360,000;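 active means GFP/RFP ratio change of at least 30% with cell ATP level not reduced by more than half and red fluorescence within 50% of control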
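Test system: HT1080 RFP-PRO-GFP cells; Benchmarks: DMSO and RFP-L50D-GFP cell wells; Timing: cells overnight before dosing, compound overnight, 37 °C, 5% CO2; Compound: one 20 µM compound dose with 1% DMSO; Read-out: GFP/RFP fluorescence ratio.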
ABCB6 inh 2 = ABCB6 transporter inhibitors, primary screen, K562-ABCB6 cells, flow cytometry, MLPCN library | K562-ABCB6 porphyrin accumulation, 1 h; active compounds read low | fluorescence ratio to DMSO, % at 10 µM | hit rate 0.19% among 360,000 | AID 602162, 2011;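 active means fluorescence ratio to DMSO below 75%, the collection mean minus 3 SD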;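 further: signal is porphyrin accumulated inside mitochondria; 100% equals median channel fluorescence of DMSO control wells; lower ratio means ABCB6 inhibition with less porphyrin fluorescence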
FGF22 binding = binders of human FGF22 protein, primary screen, FGF22 synaptogenesis inhibitor project, biophysical, thermal shift, single point. Fibroblast growth factor 22 (Homo sapiens), Q9HCT0. AID 651658, 2012. activity (Tm shift, normalised), % at 9.99 µM. recombinant FGF22 thermal shift, SYPRO orange fluorescence; percent of sucrose octasulfate shift, DMSO zero. hit rate 1.5% among 340,000;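 active means mean Tm shift, scaled 0 neutral to 100 positive control, at about 1.3% or above, every replicate too, limit read from the data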
VLA-4 mod pick = retest of VLA-4 allosteric modulators, confirmation, cell-based, cherry-picked plates, U937, HUTS-21 LIBS antibody; shares compounds with VLA-4 inh; U937 cells, HUTS-21 LIBS mAb binding, flow cytometry; LDV ligand present at threefold Kd; inhibition, % at 6.7 µM; hit rate 2% among 1,300; in the data active means inhibition above about 40%;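 further: 0% = ligand without compound and 100% = no ligand background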
Numbers without * were called inactive.

Results for O=C(CCC(=O)Nc1ccc(F)cc1)N/N=C/c1ccncc1 ?
VLA-4 inh: 56.4*; DAGLB inh: -1.4; Exocytosis inh: -2.0; MT1-MMP act inh: 0.1; ABCB6 inh 2: 101.0; FGF22 binding: -0.2; VLA-4 mod pick: 0.0

Results for COc1ccc(NC(=O)CCn2cccc2)c(OC)c1 ?
VLA-4 inh: 57.9*; DAGLB inh: -1.9; Exocytosis inh: -3.2; MT1-MMP act inh: 0.2; ABCB6 inh 2: 97.0; FGF22 binding: -0.1; VLA-4 mod pick: 1.8

Results for CCOc1ccc(OCCC(=O)Nc2ccc(N3CCOCC3)cc2N2CCOCC2)cc1 ?
DAGLB inh: -1.7; Exocytosis inh: -6.2; MT1-MMP act inh: -0.7; ABCB6 inh 2: 98.0

What do the screens show for `COCCNC(=O)c1ccccc1NC(=O)COc1ccccc1`?
VLA-4 inh: -1.7; DAGLB inh: -1.9; Exocytosis inh: -1.9; MT1-MMP act inh: 2.6; ABCB6 inh 2: 93.0; VLA-4 mod pick: -18.8

What do the screens show for `CCc1ccc(N2C(=O)c3cc(N4CCOCC4)c([N+](=O)[O-])cc3C2=O)cc1`?
VLA-4 inh: 42.9; VLA-4 mod pick: -11.8

How did O=C(NCc1ccccc1)C1CCCN(C(=O)Nc2ccccc2)C1 (stereo not given) do in these assays?
VLA-4 inh: 75.2*; DAGLB inh: 0.2; Exocytosis inh: -0.1; MT1-MMP act inh: 10.3; ABCB6 inh 2: 95.0; VLA-4 mod pick: 0.0

Results for CCn1c(=N)n(CC(O)c2cccs2)c2ccccc21 (stereo not given) ?
VLA-4 inh: 41.2; DAGLB inh: 1.2; Exocytosis inh: 12.8; MT1-MMP act inh: -3.6; ABCB6 inh 2: 106.0; FGF22 binding: 0.2; VLA-4 mod pick: 2.1

What do the screens show for `Cc1ccc(S(=O)(=O)Nc2ncccn2)cc1`?
VLA-4 inh: -7.0; DAGLB inh: -4.2; Exocytosis inh: -1.0; MT1-MMP act inh: -0.6; ABCB6 inh 2: 100.0; FGF22 binding: -0.1; VLA-4 mod pick: 1.8

What do the screens show for `C[C@H]1CN([C@@H](C)CO)C(=O)Cc2cc(NS(C)(=O)=O)ccc2O[C@@H]1CN(C)C(=O)Nc1ccc2c(c1)OCO2`?
FGF22 binding: -0.1

How did COc1ccc(NC(=O)/C(C#N)=C/c2c(C)nn(-c3ccc(F)cc3)c2Cl)cc1OC do in these assays?
VLA-4 inh: 13.6; DAGLB inh: -0.1; Exocytosis inh: -1.6; MT1-MMP act inh: -9.2; ABCB6 inh 2: 104.0; FGF22 binding: -0.2

What do the screens show for `Cn1c(Sc2nc3ccccc3n2C)nc2ccccc21`?
VLA-4 inh: 68.1*; DAGLB inh: -0.4; Exocytosis inh: -2.7; MT1-MMP act inh: -1.9; ABCB6 inh 2: 99.0; VLA-4 mod pick: 5.7

Results for CCOC(=O)c1ccc(NC(=O)CN(c2ccc(C)cc2)S(=O)(=O)c2c(C)nn(C)c2C)cc1 ?
VLA-4 inh: 14.9; DAGLB inh: -5.2; Exocytosis inh: 0.7; MT1-MMP act inh: -4.6; ABCB6 inh 2: 97.0; VLA-4 mod pick: 8.1

Results for COCCNC(=O)/C(C#N)=C/c1c(F)cccc1Cl ?
VLA-4 inh: 5.3; DAGLB inh: 3.2; Exocytosis inh: 0.6; MT1-MMP act inh: -9.4; ABCB6 inh 2: 94.0; FGF22 binding: 0.1; VLA-4 mod pick: 5.4

Results for CC(C)NC(=O)N(C)C[C@@H]1Oc2ccc(NS(=O)(=O)c3ccc(Cl)cc3)cc2CC(=O)N([C@H](C)CO)C[C@@H]1C ?
FGF22 binding: -0.3

What do the screens show for `COc1ccc(S(=O)(=O)CCC(=O)Nc2c(C)n(C)n(-c3ccccc3)c2=O)cc1`?
VLA-4 inh: 23.5; DAGLB inh: -5.0; Exocytosis inh: -0.9; MT1-MMP act inh: 2.4; ABCB6 inh 2: 103.0; VLA-4 mod pick: -10.4

Results for CCCNC(=O)N1CC2(C1)[C@@H](c1ccccc1)[C@@H](CO)N2Cc1cccc(F)c1 ?
FGF22 binding: 0.0

Results for COc1ccc(S(=O)(=O)Nc2ncccn2)cc1 ?
VLA-4 inh: 5.5; DAGLB inh: -1.0; Exocytosis inh: 3.5; MT1-MMP act inh: -1.6; ABCB6 inh 2: 99.0; FGF22 binding: 0.0; VLA-4 mod pick: 3.3

What do the screens show for `COc1cc(SC)ccc1C(=O)Nc1ncc(Cl)cc1Cl`?
VLA-4 inh: 54.8*; DAGLB inh: 0.7; Exocytosis inh: 0.2; MT1-MMP act inh: 0.6; ABCB6 inh 2: 99.0; FGF22 binding: 0.1; VLA-4 mod pick: 7.0

Results for CCC(=O)Nc1ccc2ccccc2c1 ?
VLA-4 inh: 45.4; DAGLB inh: -0.9; Exocytosis inh: 2.0; MT1-MMP act inh: 1.1; ABCB6 inh 2: 91.0; VLA-4 mod pick: 3.7

How did CCOC(=O)C1(Cc2ccccc2Cl)CCN(C(=O)CCn2ccnc2C)CC1 do in these assays?
VLA-4 inh: 52.9*; DAGLB inh: -1.2; Exocytosis inh: 3.6; MT1-MMP act inh: 3.3; ABCB6 inh 2: 102.0; FGF22 binding: 0.1; VLA-4 mod pick: -6.2

Results for CC(=O)Nc1ccc(NC(=O)CSC2=NS(=O)(=O)c3cc(F)ccc3N2)cc1 ?
VLA-4 inh: 0.5; DAGLB inh: 0.5; Exocytosis inh: -1.2; MT1-MMP act inh: 2.6; ABCB6 inh 2: 102.0; FGF22 binding: 1.2

How did Cc1cccc(NC(=O)Cn2c(=O)oc3ccccc32)c1C do in these assays?
VLA-4 inh: -19.7; DAGLB inh: -1.1; Exocytosis inh: -5.4; MT1-MMP act inh: -1.6; ABCB6 inh 2: 99.0; FGF22 binding: 0.0; VLA-4 mod pick: -3.5

How did c1ccc(CNc2ncnc3nc[nH]c23)cc1 do in these assays?
VLA-4 inh: -14.3; DAGLB inh: 1.9; Exocytosis inh: -2.5; MT1-MMP act inh: 0.1; ABCB6 inh 2: 102.0; FGF22 binding: 0.2

How did COc1ccc(C2CC3(CC(C)(C)NC(SC)=N3)Oc3cc(O)cc(C)c32)cc1 (stereo not given) do in these assays?
VLA-4 inh: 41.1; DAGLB inh: 1.8; Exocytosis inh: -0.9; MT1-MMP act inh: -9.9; ABCB6 inh 2: 99.0; FGF22 binding: 0.3; VLA-4 mod pick: -7.7

Results for O=C(C[C@H]1CC[C@H]2[C@@H](COC[C@@H](O)CN2C(=O)Nc2ccc(Cl)cc2)O1)NCc1ccncn1 ?
FGF22 binding: -0.1

Compound activity deposited in PubChem by several laboratories.
